Results: PMC3125946 (Biochemistry, 2011)

T1: MjCobY (Methanocaldococcus jannaschii, UniProt Q58517, G153D)
T1 sequence (Q58517 1-196 G153D): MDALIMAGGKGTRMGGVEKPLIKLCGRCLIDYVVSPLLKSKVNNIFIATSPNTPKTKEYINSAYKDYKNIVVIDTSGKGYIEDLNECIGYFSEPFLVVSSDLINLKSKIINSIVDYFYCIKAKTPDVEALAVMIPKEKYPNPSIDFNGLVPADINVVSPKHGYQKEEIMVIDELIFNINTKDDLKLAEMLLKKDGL


Target: T1, MjCobY
Assay: isothermal titration calorimetry
Type: binding
Method in brief: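 Recombinant G153D variant purified by heat step (75°C, 15 min), ammonium sulfate, hydrophobic interaction, anion exchange and size-exclusion chromatography; dialysed at 4 °C against Tris-HCl 50 mM pH 8.0, NaCl 50 mM, MgCl2 10 mM, TCEP 4 mM. GTP in spent dialysate; 1 mM stock titrated by 27 injections into 18 µM protein dimers at 27 °C.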

| Molecule | Kd [nM] |
| --- | --- |
| Nc1nc2c(ncn2[C@@H]2O[C@H](COP(=O)(O)OP(=O)(O)OP(=O)(O)O)[C@@H](O)[C@H]2O)c(=O)[nH]1 [GTP] | 400 ± 40 |

Target: the molecule itself
Assay: SEC

| Molecule | percent dimer (Monomer:Dimer Ratio) [%] | percent monomer (Monomer:Dimer Ratio) [%] |
| --- | --- | --- |
| MjCobY^G8D (enzyme, Methanocaldococcus jannaschii, UniProt Q58517 1-196, looked up) MDALIMADGKGTRMGGVEKPLIKLCGRCLIDYVVSPLLKSKVNNIFIATSPNTPKTKEYINSAYKDYKNIVVIDTSGKGYIEDLNECIGYFSEPFLVVSSDLINLKSKIINSIVDYFYCIKAKTPDVEALAVMIPKEKYPNPSIDFNGLVPAGINVVSPKHGYQKEEIMVIDELIFNINTKDDLKLAEMLLKKDGL | 67 | 33 |
| MjCobY D101G (enzyme, Methanocaldococcus jannaschii, UniProt Q58517 1-196, looked up) MDALIMAGGKGTRMGGVEKPLIKLCGRCLIDYVVSPLLKSKVNNIFIATSPNTPKTKEYINSAYKDYKNIVVIDTSGKGYIEDLNECIGYFSEPFLVVSSGLINLKSKIINSIVDYFYCIKAKTPDVEALAVMIPKEKYPNPSIDFNGLVPAGINVVSPKHGYQKEEIMVIDELIFNINTKDDLKLAEMLLKKDGL | 66 | 34 |
| MjCobY T53S (enzyme, Methanocaldococcus jannaschii, UniProt Q58517 1-196, looked up) MDALIMAGGKGTRMGGVEKPLIKLCGRCLIDYVVSPLLKSKVNNIFIATSPNSPKTKEYINSAYKDYKNIVVIDTSGKGYIEDLNECIGYFSEPFLVVSSDLINLKSKIINSIVDYFYCIKAKTPDVEALAVMIPKEKYPNPSIDFNGLVPAGINVVSPKHGYQKEEIMVIDELIFNINTKDDLKLAEMLLKKDGL | 24 | 76 |
| MjCobY D83G (enzyme, Methanocaldococcus jannaschii, UniProt Q58517 1-196, looked up) MDALIMAGGKGTRMGGVEKPLIKLCGRCLIDYVVSPLLKSKVNNIFIATSPNTPKTKEYINSAYKDYKNIVVIDTSGKGYIEGLNECIGYFSEPFLVVSSDLINLKSKIINSIVDYFYCIKAKTPDVEALAVMIPKEKYPNPSIDFNGLVPAGINVVSPKHGYQKEEIMVIDELIFNINTKDDLKLAEMLLKKDGL | 18 | 82 |
| MjCobY P54A (enzyme, Methanocaldococcus jannaschii, UniProt Q58517 1-196, looked up) MDALIMAGGKGTRMGGVEKPLIKLCGRCLIDYVVSPLLKSKVNNIFIATSPNTAKTKEYINSAYKDYKNIVVIDTSGKGYIEDLNECIGYFSEPFLVVSSDLINLKSKIINSIVDYFYCIKAKTPDVEALAVMIPKEKYPNPSIDFNGLVPAGINVVSPKHGYQKEEIMVIDELIFNINTKDDLKLAEMLLKKDGL | 50 | 50 |
| MjCobY P20A (enzyme, Methanocaldococcus jannaschii, UniProt Q58517 1-196, looked up) MDALIMAGGKGTRMGGVEKALIKLCGRCLIDYVVSPLLKSKVNNIFIATSPNTPKTKEYINSAYKDYKNIVVIDTSGKGYIEDLNECIGYFSEPFLVVSSDLINLKSKIINSIVDYFYCIKAKTPDVEALAVMIPKEKYPNPSIDFNGLVPAGINVVSPKHGYQKEEIMVIDELIFNINTKDDLKLAEMLLKKDGL | 37 | 63 |
| MjCobY P94A (enzyme, Methanocaldococcus jannaschii, UniProt Q58517 1-196, looked up) MDALIMAGGKGTRMGGVEKPLIKLCGRCLIDYVVSPLLKSKVNNIFIATSPNTPKTKEYINSAYKDYKNIVVIDTSGKGYIEDLNECIGYFSEAFLVVSSDLINLKSKIINSIVDYFYCIKAKTPDVEALAVMIPKEKYPNPSIDFNGLVPAGINVVSPKHGYQKEEIMVIDELIFNINTKDDLKLAEMLLKKDGL | 48 | 52 |
| MjCobY R13A (enzyme, Methanocaldococcus jannaschii, UniProt Q58517 1-196, looked up) MDALIMAGGKGTAMGGVEKPLIKLCGRCLIDYVVSPLLKSKVNNIFIATSPNTPKTKEYINSAYKDYKNIVVIDTSGKGYIEDLNECIGYFSEPFLVVSSDLINLKSKIINSIVDYFYCIKAKTPDVEALAVMIPKEKYPNPSIDFNGLVPAGINVVSPKHGYQKEEIMVIDELIFNINTKDDLKLAEMLLKKDGL | 86 | 14 |
| MjCobY E18D (enzyme, Methanocaldococcus jannaschii, UniProt Q58517 1-196, looked up) MDALIMAGGKGTRMGGVDKPLIKLCGRCLIDYVVSPLLKSKVNNIFIATSPNTPKTKEYINSAYKDYKNIVVIDTSGKGYIEDLNECIGYFSEPFLVVSSDLINLKSKIINSIVDYFYCIKAKTPDVEALAVMIPKEKYPNPSIDFNGLVPAGINVVSPKHGYQKEEIMVIDELIFNINTKDDLKLAEMLLKKDGL | 60 | 40 |
| MjCobY Y80F (enzyme, Methanocaldococcus jannaschii, UniProt Q58517 1-196, looked up) MDALIMAGGKGTRMGGVEKPLIKLCGRCLIDYVVSPLLKSKVNNIFIATSPNTPKTKEYINSAYKDYKNIVVIDTSGKGFIEDLNECIGYFSEPFLVVSSDLINLKSKIINSIVDYFYCIKAKTPDVEALAVMIPKEKYPNPSIDFNGLVPAGINVVSPKHGYQKEEIMVIDELIFNINTKDDLKLAEMLLKKDGL | 26 | 74 |
| MjCobY^G153D (enzyme, Methanocaldococcus jannaschii) MDALIMAGGKGTRMGGVEKPLIKLCGRCLIDYVVSPLLKSKVNNIFIATSPNTPKTKEYINSAYKDYKNIVVIDTSGKGYIEDLNECIGYFSEPFLVVSSDLINLKSKIINSIVDYFYCIKAKTPDVEALAVMIPKEKYPNPSIDFNGLVPADINVVSPKHGYQKEEIMVIDELIFNINTKDDLKLAEMLLKKDGL | 46 | 54 |
| MjCobY K19A (enzyme, Methanocaldococcus jannaschii, UniProt Q58517 1-196, looked up) MDALIMAGGKGTRMGGVEAPLIKLCGRCLIDYVVSPLLKSKVNNIFIATSPNTPKTKEYINSAYKDYKNIVVIDTSGKGYIEDLNECIGYFSEPFLVVSSDLINLKSKIINSIVDYFYCIKAKTPDVEALAVMIPKEKYPNPSIDFNGLVPAGINVVSPKHGYQKEEIMVIDELIFNINTKDDLKLAEMLLKKDGL | 64 | 36 |
